# High-throughput results deposited in PubChem by Broad Institute.
# A selection: hits, their analogues and other compounds. The true share with any hit is near 2%.
# dFosB act – enhances mouse delta FosB homodimer DNA binding | 340,000 tested, 0.99% active | AID 493131 | P13346 | purified delta FosB, TAMRA-CDK5 oligo fluorescence polarization; percent of positive-control signal above neutral wells | activation, % at 25 µM;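 active means mean activation above about 17%, with every replicate also reaching it, limit read from the data, passing the limit was not always enough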
# Target sequence (P13346 whole entry, looked up): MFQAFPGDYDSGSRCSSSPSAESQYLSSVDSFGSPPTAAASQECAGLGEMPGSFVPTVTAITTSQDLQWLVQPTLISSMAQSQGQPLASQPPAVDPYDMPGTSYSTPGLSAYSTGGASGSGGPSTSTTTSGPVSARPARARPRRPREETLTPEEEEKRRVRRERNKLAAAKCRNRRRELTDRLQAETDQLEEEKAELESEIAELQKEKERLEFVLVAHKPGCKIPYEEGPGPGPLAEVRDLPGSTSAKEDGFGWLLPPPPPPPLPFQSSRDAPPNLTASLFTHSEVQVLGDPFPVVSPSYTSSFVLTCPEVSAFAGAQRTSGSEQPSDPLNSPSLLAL
# C2C12 statin – suppressors of simvastatin-induced myotoxicity in C2C12 myotubes; ATP luminescence, 48 h; scaled: DMSO 0, geranylgeraniol control 100; rescue of ATP level, % at 7.49 µM; 330,000 tested, 0.78% active;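 active means mean ATP rescue above about 67%, or every replicate alone reaching that limit, limit read from the data, passing the limit was not always enough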;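 further: myotubes were challenged with 10 µM simvastatin during compound exposure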
# S100A4 MyoIIA – inhibitors of human S100A4 binding to myosin IIA peptide. P26447. S100A4/TAMRA-MyoIIA peptide fluorescence polarization. inhibition, % at 10.7 µM. 360,000 tested, 0.14% active;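 active means mean inhibition of at least 70% across replicates, with every replicate also reaching that level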
# Target sequence (P26447 whole entry, looked up): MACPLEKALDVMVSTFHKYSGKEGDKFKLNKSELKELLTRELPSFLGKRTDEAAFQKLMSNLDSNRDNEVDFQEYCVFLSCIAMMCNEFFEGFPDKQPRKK
#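 System – human S100A4 monomer protein, biochemical binding assay · Buffer or medium – Calcium-containing HEPES buffer, pH 7.2 · Timing – 5 min between mix addition and reading · Also added – TAMRA-labelled myosin IIA heavy-chain peptide probe, 5 nM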
# CAL PDZ FP-1 – human CAL PDZ-peptide interaction inhibition; purified CAL PDZ, TMR-peptide fluorescence polarization, 1 h; AID 504414; inhibition, % at 20 µM; 330,000 tested, 0.02% active;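 active means highest replicate inhibition of at least 40%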;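 further: plate controls were DMSO neutral control wells for no effect and unlabeled competitor peptide control wells for full effect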
#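 material = purified tagged CAL PDZ domain construct (CerCALP) | buffer or medium = sodium phosphate/NaCl buffer pH 7.4 with TCEP, IgG, Thesit | reagent = TMR-labelled reporter peptide T*-PRC34 bound in PDZ groove | incubation = 1 h room-temperature incubation prior to read | measured by = fluorescence polarization (mP) | evaluation = percent inhibition from loss of millipolarization | control set = unlabelled peptide and DMSO controls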
# CDK5 inh – blocks human CDK5/p35 kinase activity; Recombinant CDK5/p35, ADP-Glo luminescence, 60 min; Q00535+Q15078; 330,000 tested, 0.01% active; inhibition, % at 10 µM;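 active means highest replicate inhibition of at least 50% and at least 75% of replicates reaching 50%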;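 further: plate controls were DMSO neutral control for no effect and GW8510 at 10 µM for full effect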
# CAL PDZ FP-2 – inhibitors of human CAL PDZ peptide binding; Q9HD26; purified CAL PDZ, TMR-peptide fluorescence polarization, 1 h; inhibition, % at 24.9 µM; 300,000 tested, 0.92% active; AID 602252;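 active means mean inhibition of at least 30% with at least half of replicates also reaching 30%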;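 further: 0% = DMSO neutral control and 100% = excess unlabeled competitor peptide PRC23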
# Active calls of the source: *; / = no result shown.
SMILES,dFosB act,C2C12 statin,S100A4 MyoIIA,CAL PDZ FP-1,CDK5 inh,CAL PDZ FP-2
C[C@H](CO)N1C[C@H](C)[C@@H](CN(C)Cc2ccc(Cl)c(Cl)c2)Oc2ccc(NS(=O)(=O)c3cn(C)cn3)cc2CC1=O,/,165.5*,-11.2,/,/,/
COc1ccc(C(=O)O/N=C(\N)c2cccc(C)c2)cc1OC,-12.5,-3.0,-1.2,-1.8,1.5,0.3
CCOc1ccc(OCCC(=O)OCC(=O)NC2CC2)cc1,-1.8,0.9,0.9,-1.7,1.5,-0.2
Cc1ccc(-c2nc3ccccc3[nH]2)cc1NC(=O)c1ccco1,-19.9,116.0*,/,-4.1,-0.2,-3.4
CC(=O)Nc1ccc(NC(=O)c2cc(=O)c3ccc(C)cc3o2)cc1,-2.3,-2.0,-1.6,-3.1,2.3,4.5
CCN1/C(=C/C(C)=O)Sc2ccc(OC)cc21,-5.9,/,/,-0.8,/,48.4*
COc1ccc(OC)c(S(=O)(=O)Nc2ccc(-c3ccc4nnc(C)n4n3)cc2)c1,0.5,/,-2.6,-2.8,0.7,-0.1
O=C(CN(c1ccccn1)S(=O)(=O)c1ccc(F)cc1)Nc1ccc(F)cc1F,2.4,/,-9.0,-1.5,-0.8,0.0
COc1ccc(-c2csc(C(C)(O)c3ccccc3)n2)cc1OC (stereo unspecified),/,112.4*,-1.3,/,/,/
CCc1cccc(N(CC(=O)NCc2ccc(F)cc2)C(=O)c2csnn2)c1,-7.7,/,2.2,1.0,-1.0,-2.8
CCN1C(=O)/C(=C\C=C\c2ccccc2[N+](=O)[O-])SC1=S,3.5,-3.2,5.2,/,-3.5,2.4
O=C(CC(F)(F)F)N1C[C@H]2[C@@H](c3ccccc31)[C@@H](CO)N2CC1CCOCC1,/,18.7,-4.8,/,/,/
COc1ccccc1C(=O)Nc1nc2cc3c(cc2s1)OCO3,5.7,-11.8,1.2,-1.8,1.1,-0.2
COc1ccc(NC(=O)C2(c3ccc(NC(=O)c4ccc(OC)c(OC)c4)cc3)CCCC2)cc1,11.4,-2.6,/,0.5,1.2,/
Cc1c(C(=O)N2CCCCC2)c(S(=O)(=O)N2CCC(C)CC2)c(C)n1C,0.1,7.3,6.0,-1.0,0.5,75.2*
CCCCOc1ccc(C2=NNC(=O)CC2)cc1,-4.9,/,-8.9,-2.1,0.6,2.0
CN(C)CCCn1c(=S)[nH]c2sc3c(c2c1=O)CCCC3,0.8,-16.5,-3.2,-1.4,0.9,49.1*
CC(=O)Cc1cc(O)c2ccccc2c1OC(=O)c1ccc(Br)cc1,-7.5,87.9*,-4.0,-0.7,-1.1,-1.6
CCCSc1nnc(CSc2nc3ccccc3s2)n1-c1ccccc1,-9.2,-25.5,/,-2.1,2.1,/
Cc1cc(C)n2c(SCc3c(C)noc3C)nnc2n1,0.7,92.5*,/,-1.0,-4.1,-0.5
CN1C(=O)c2cc(NC(=O)Cc3cccs3)ccc2OC[C@H]2O[C@@H](CC(=O)NCc3ccc(-c4ccccc4)cc3)CC[C@H]21,/,72.1*,-4.0,/,/,/
O=C(C=C1CCN(c2ncc(C(F)(F)F)cc2Cl)CC1)NNC(=O)Nc1ccc(Cl)cc1,6.4,10.3,/,4.9,-0.5,74.0*
O=C(Nc1ccc(Cl)cc1)Nc1nc(-c2ccccc2O)cs1,-3.3,-34.6,-1.0,-0.3,-1.4,-0.2
COC(=O)NC(=C(Cl)Cl)S(=O)(=O)c1ccccc1,-2.9,147.3*,/,0.9,0.0,1.1
COc1ccc(NC(=O)c2cc(C3CCCCN3C(=O)C3CC3)on2)c(C)c1 (stereo unspecified),/,1.8,-3.5,/,/,/
SMILES,dFosB act,C2C12 statin,S100A4 MyoIIA,CAL PDZ FP-1,CDK5 inh,CAL PDZ FP-2
Cc1c(CN2CCC(CO)(CCOc3ccccc3)CC2)[nH]c2c(Cl)cccc12,21.3*,/,7.3,-5.3,-1.5,-5.4
COc1ccc(C(=O)NNC(=O)COc2ccc(Cl)cc2C)cc1S(=O)(=O)N1CCOCC1,6.3,4.2,0.6,-0.5,0.0,/
Cc1ccc(S(=O)(=O)N2CCCOC2CNC(=O)C(=O)NCCC2=CCCCC2)cc1 (stereo unspecified),-5.1,/,/,-0.6,0.3,-2.6
COc1ccc(NC(=O)Cn2nnc(-c3ccccc3NC(=O)C3CC3)n2)cc1,6.3,-20.8,/,-0.7,-0.6,-1.9
COc1cc2c(cc1OC)C(c1ccccc1)N(C(=O)CCl)CC2 (stereo unspecified),-0.4,168.0*,/,-0.7,-0.5,/
O=C(CCN1C(=O)/C(=C/c2ccccc2)SC1=S)Nc1ccccn1,0.4,93.2*,-4.1,-2.2,-1.2,-3.9
COc1cc(-c2nc3ccc4ccccc4c3c3c2CCC3)cc(OC)c1OC,-12.2,93.6*,/,-3.8,-0.8,-0.7
Cc1cccc(C(=O)N2CCc3cc(-c4csc(NC(=O)CN5CCCC5)n4)ccc32)c1,37.1*,-60.2,0.4,-2.9,0.1,0.1
O=C(CSc1nnc2ccccn12)NNC(=O)c1cccc(Cl)c1,0.3,113.4*,0.1,0.5,-0.2,-2.5
Cc1cccc(/C=N\Nc2cn[nH]c(=O)c2Cl)c1,-8.2,101.8*,0.9,-3.1,0.0,-5.1
COc1ccc(CSc2nnc(Cc3sc(-c4ccccc4)nc3-c3ccccc3)o2)cc1,-17.5,96.5*,/,-4.5,-0.3,4.9
COc1cc(C(=O)Nc2ccccc2-c2nnn(CC(N)=O)n2)cc(OC)c1OC,-10.8,-9.2,/,-4.2,-1.3,0.0
CCOc1ccc(S(=O)(=O)/N=C(/Nc2ccc(C(C)=O)cc2)c2ccccc2)cc1,-13.2,8.7,-1.2,-3.0,2.8,0.3
COc1ccc(-c2ccc3c(c2)[C@@H]2[C@@H](CCN2C(=O)NC2CCCC2)[C@H](CO)N3C)cc1,/,/,82.4*,/,/,/
Cc1nc(CC(=O)Nc2nc(-c3ccccc3)cs2)cs1,-4.1,-1.1,/,/,-0.9,1.3
CCOC(=O)C1CCN(C(=O)COC(=O)Cc2ccc(Cl)cc2)CC1,-9.3,3.8,-3.2,0.0,1.2,2.2
CCc1ccc(-c2nn(-c3ccccc3)cc2C2SCC(=O)N2Cc2ccco2)cc1 (stereo unspecified),0.4,/,/,-0.4,0.3,-0.2
Cc1ccccc1C(=O)N1CCN(c2ccc([N+](=O)[O-])c(NCc3ccco3)c2)CC1,-7.9,129.5*,/,/,2.6,-0.9
N#Cc1cccc(NC(=O)COC(=O)c2cc(S(=O)(=O)Nc3ccccc3Cl)ccc2O)c1,2.1,3.1,4.7,-0.4,-2.1,/
Cc1noc(C)c1S(=O)(=O)Nc1ccc2c(c1)CC(=O)N([C@H](C)CO)C[C@@H](C)[C@H](CN(C)Cc1ccc(Cl)c(Cl)c1)O2,/,86.5*,0.7,/,/,/
Cc1nnsc1NC(=O)OCc1ccc(C(F)(F)F)cc1,13.1,105.5*,/,0.0,2.0,-3.2
COc1ccc(S(=O)(=O)N(C)C[C@@H]2OCc3ccccc3-c3c(n(C)c4ccccc34)C(=O)N([C@@H](C)CO)C[C@@H]2C)cc1,/,11.5,3.3,/,/,/
O=C(C[C@H]1C[C@H]2c3cc(NC(=O)C4CCC4)ccc3O[C@H]2[C@H](CO)O1)NC1CCCC1,/,-5.3,-4.4,/,/,/
Cc1noc(C)c1C(=O)OCC(=O)NCCc1ccccc1,-3.3,-5.7,-29.1,-0.7,0.3,84.1*
O=C(Cn1nnc(-c2ccccc2)n1)NCc1cccs1,-5.6,-12.5,/,-0.8,1.0,-2.0
Cc1cc(N2CCN(c3nnnn3-c3ccccc3)CC2)n2ncnc2n1,-5.9,110.8*,/,-2.5,0.8,3.2
